Experimental data: PMC6221991 (Structure (London, England : 1993), 2018)

Columns and labels:
His-PPARγ = biological target: T1, His-PPARγ (Homo sapiens, UniProt P37231); assay: TR-FRET NR box peptide recruitment assay; assay type: biochemical; conditions: FITC-labeled peptides
T1 sequence (P37231 1-505): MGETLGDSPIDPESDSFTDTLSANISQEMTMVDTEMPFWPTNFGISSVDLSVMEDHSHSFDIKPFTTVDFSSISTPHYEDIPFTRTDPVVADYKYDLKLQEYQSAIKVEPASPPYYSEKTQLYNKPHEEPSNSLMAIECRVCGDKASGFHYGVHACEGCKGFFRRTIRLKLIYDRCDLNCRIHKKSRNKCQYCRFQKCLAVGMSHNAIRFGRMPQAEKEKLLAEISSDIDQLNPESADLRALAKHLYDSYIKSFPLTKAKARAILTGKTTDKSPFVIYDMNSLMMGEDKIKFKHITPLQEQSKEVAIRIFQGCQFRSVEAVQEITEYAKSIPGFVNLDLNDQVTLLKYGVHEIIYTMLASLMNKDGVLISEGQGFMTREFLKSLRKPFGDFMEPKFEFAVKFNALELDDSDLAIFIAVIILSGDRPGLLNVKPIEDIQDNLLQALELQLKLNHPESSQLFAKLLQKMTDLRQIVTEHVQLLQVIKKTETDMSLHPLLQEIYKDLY

[1] = biological target: T2, phosphorylation of PPARγ at S273 (pS273) (Homo sapiens, UniProt P37231); conditions: ref Choi et al., 2010; cited from earlier work
T2 sequence (P37231 1-505): T1 sequence (P37231 1-505)

PPRE = assay: full length PPRE transactivation assay; assay type: cell-based; conditions: for EC50 PPRE: full length PPRE assay
human PPARα (hPPARα) = biological target: T3, human PPARα (hPPARα) (Homo sapiens, UniProt Q07869); assay: PPARα GAL-4 transactivation assay in HEK293T cells; assay type: cell-based
T3 sequence (Q07869 239-466 limits assumed): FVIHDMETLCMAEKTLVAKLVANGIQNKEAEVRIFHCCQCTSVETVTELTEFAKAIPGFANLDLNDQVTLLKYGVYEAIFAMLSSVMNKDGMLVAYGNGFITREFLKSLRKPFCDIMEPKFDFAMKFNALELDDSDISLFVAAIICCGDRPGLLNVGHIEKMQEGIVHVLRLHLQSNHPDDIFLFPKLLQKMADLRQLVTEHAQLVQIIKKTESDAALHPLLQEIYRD

[2] = Plasma exposure following oral administration in mice; assay type: in vivo, C57BL/6 mice
PPARγ Gal-4 = biological target: T4, PPARγ Gal-4 (Homo sapiens, UniProt P37231); assay: Gal4-PPARγ-LBD cell-based transactivation assay in HEK293T cells
T4 sequence (P37231 238-503 limits assumed): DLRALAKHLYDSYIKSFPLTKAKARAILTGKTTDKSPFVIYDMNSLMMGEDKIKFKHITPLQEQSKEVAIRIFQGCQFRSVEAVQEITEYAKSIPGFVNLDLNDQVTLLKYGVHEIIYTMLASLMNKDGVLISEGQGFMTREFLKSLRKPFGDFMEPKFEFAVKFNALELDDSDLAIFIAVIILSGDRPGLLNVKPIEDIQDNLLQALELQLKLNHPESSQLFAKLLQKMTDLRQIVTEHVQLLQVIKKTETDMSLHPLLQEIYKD

hPPARδ = biological target: T5, hPPARδ (Homo sapiens, UniProt Q03181); assay: hPPARδ-Gal4 transactivation assay; assay type: cell-based; conditions: Figure S1A
T5 sequence (Q03181 1-441): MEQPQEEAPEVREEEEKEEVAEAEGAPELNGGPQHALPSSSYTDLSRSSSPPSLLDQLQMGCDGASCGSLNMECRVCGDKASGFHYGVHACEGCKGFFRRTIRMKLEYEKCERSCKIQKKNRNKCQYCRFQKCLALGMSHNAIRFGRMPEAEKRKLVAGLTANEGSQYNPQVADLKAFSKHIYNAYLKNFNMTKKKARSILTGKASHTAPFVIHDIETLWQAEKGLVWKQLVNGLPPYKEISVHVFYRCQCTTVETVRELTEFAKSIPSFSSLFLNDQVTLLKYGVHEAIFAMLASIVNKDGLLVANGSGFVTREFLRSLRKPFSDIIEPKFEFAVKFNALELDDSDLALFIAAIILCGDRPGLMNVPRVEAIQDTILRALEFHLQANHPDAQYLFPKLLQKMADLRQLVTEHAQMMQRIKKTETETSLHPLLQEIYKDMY

[3] = biological target: T2, phosphorylation of PPARγ at S273 (pS273); assay: In vitro Cdk5 kinase assay, phosphorylation of PPARγ at S273; assay type: biochemical; conditions: vs DMSO only controls
Procedure, shortened: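 1 μg immuno-purified WT PPARγ substrate pre-incubated with test compound for 30 min. Active Cdk5/p35 kinase then added in 25 mM Tris-HCl pH 7.5, 5 mM β-glycerophosphate, 2 mM DTT, 0.1 mM Na3VO4, 10 mM MgCl2 and 20 μM ATP, for 15 min at 30 °C. After SDS–PAGE, phospho-Ser in the K/R-S-P-K/R motif was detected with an anti-CDK-substrate antibody.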

3T3-L1 cells = assay: Differentiation of 3T3-L1 cells; assay type: cell-based, Mus musculus; conditions: for RNA-seq differential gene expression: 3T3-L1 cells, 6 days
Procedure, shortened: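 Mouse 3T3-L1 embryo fibroblasts grown in DMEM with 10% heat-inactivated FBS, 2mM L-glutamine and 1% penicillin/streptomycin at 37 °C, 5% CO2. Test compound (1μM) added from the first day of differentiation; six days' incubation. Lipid droplets stained with Oil Red. Gene expression by qPCR: SYBR green, ΔΔ-Ct method normalised to Tbp. RNA-seq used stranded (dUTP) cDNA libraries. Mean ± SEM.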

PPARγ LBD = biological target: T6, PPARγ LBD (human, UniProt P37231 231-505); assay: cross-linking
T6 sequence (looked up): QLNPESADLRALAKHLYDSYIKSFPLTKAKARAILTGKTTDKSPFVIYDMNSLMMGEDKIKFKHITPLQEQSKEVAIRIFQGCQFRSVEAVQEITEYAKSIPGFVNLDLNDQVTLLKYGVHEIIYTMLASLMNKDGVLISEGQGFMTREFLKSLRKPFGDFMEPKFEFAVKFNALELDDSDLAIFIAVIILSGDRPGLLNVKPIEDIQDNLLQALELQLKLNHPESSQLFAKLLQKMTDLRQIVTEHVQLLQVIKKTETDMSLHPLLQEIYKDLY

MRL24
PPARγ interaction with coactivator NR box peptides p300 and SRC1–2 (His-PPARγ): enhanced the association | PPARγ interaction with corepressor peptides NCOR1–3 and SMRT-2 (His-PPARγ): facilitated dissociation | inhibition of p273-PPARγ compared with Rosi [1]: More potent than Rosi to inhibit p273 ([Choi et al., 2010])

Cc1c(C)n(Cc2ccc(-c3ccccc3C(=O)O)cc2)c2ccc(C(=O)N[C@@H](C)c3ccc([N+](=O)[O-])cc3)cc12 [SR1664, reference compound]
EC50 PPRE (PPRE): No activity | EC50 (human PPARα (hPPARα); read-out: EC50 PPARα GAL-4): 8600 nM | plasma concentration ([2]; C57BL/6 mice, oral, 40mg.kg−1, two hours after dosing): less than 1 μM

Cc1c(C)n(Cc2ccc(C(C)(C)C(=O)O)cc2)c2ccc(C(=O)N[C@@H](C)c3cccc(C4CC4)c3)cc12 [SR11023, (S)-2-(4-((5-((1-(3-cyclopropylphenyl)ethyl)carbamoyl)-2,3-dimethyl-1H-indol-1-yl)methyl)phenyl)-2-methylpropanoic acid]
EC50 (PPARγ Gal-4; EC50 PPARγ Gal-4, HEK293T): 2760 nM | Max.Stim. PPARγ Gal-4 (PPARγ Gal-4; HEK293T): 10% | shift of the dose response curve for rosiglitazone in the GAL4-PPARG assay (PPARγ Gal-4; data not shown): significantly right-shift the dose response curve for rosiglitazone | EC50 PPRE (PPRE): No activity | EC50 PPARα GAL-4 (human PPARα (hPPARα)): No activity | transcriptional agonism, hPPARα-Gal4 transactivation (human PPARα (hPPARα); Figure S1A): no transcriptional agonism | transcriptional agonism, hPPARδ-Gal4 transactivation (hPPARδ): no transcriptional agonism | % inhibition p273-PPARγ ([3]; 20μM, 20 µM): 77% | inhibition at 2 µM ([3]; read-out: % inhibition p273-PPARγ, 2μM): 25% | concentration at 2 h ([2]; C57BL/6, mouse, plasma, po, 40 mg.kg−1): 70 µM | RNA-seq differential gene expression (3T3-L1 cells): very modest regulation of only a small subset of PPARγ controlled genes | adipogenic activity (lipid formation, aP2 and cd36 expression) (3T3-L1 cells; differentiated 3T3-L1 cells, 1μM, six days): minimal adipogenic activity | PPARγ interaction with coactivator NR box peptides p300 and SRC1–2 (His-PPARγ): no enhanced interaction | PPARγ interaction with corepressor peptides NCOR1–3 and SMRT-2 (His-PPARγ): increased

CN(CCOc1ccc(CC2SC(=O)NC2=O)cc1)c1ccccn1 (centres unmarked) [Rosiglitazone, reference compound]
EC50 (PPRE; read-out: EC50 PPRE): 10 nM | RNA-seq differential gene expression (3T3-L1 cells): robust activation of a large gene set containing many known PPARγ target genes

LTERHKILHRLLQEGSPSD [SRC1–2 NR box peptide]
binding result (PPARγ LBD): binds
